Active and inactive are the calls of the source. No cut-off for these calls is given here.
What was measured:
MV4-11 [1] = assay: Cell cycle arrest in human MV4-11 cells assessed as accumulation at S phase at 10 uM measured after 24 hrs by propidium iodide staining based flow cytometry relative to control; type: functional
How it was run: (§1)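 MV4-11 cells treated 24 h at 2.5 and 10 μM; cell-cycle phase distribution (sub-G1, G1, S, G2/M) by flow cytometry; at least two independent experiments, numerical data as mean value.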

MOLM-13 [2] = assay: Induction of apoptosis in human MOLM13 cells assessed as early apoptotic cells at 2.5 uM measured after 24 hrs by Annexin V-FITC/PI staining based flow cytometry (reference value: 3.38%); type: functional
MOLM-13 [3] = assay: Induction of apoptosis in human MOLM13 cells assessed as late apoptotic cells at 10 uM measured after 24 hrs by Annexin V-FITC/PI staining based flow cytometry (reference value: 1.94%); type: functional
[4] = molecular target: Cyclin-dependent kinase 5 (Homo sapiens) (UniProt Q00535); assay: Inhibition of CDK5 in human MV4-11 cells assessed as decrease in phosphorylated RB protein level at 5 to 10 uM measured after 24 hrs incubation by Western blot analysis; type: cell-based
How it was run: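 Cells treated for 24 h; lysates immunoblotted for pAkt (S473), pRB (S780), cyclin D1, p27KIP1, and cleaved caspase 3 and 7 (MOLM-13); at least two independent repeats.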

[5] = molecular target: Cyclin-dependent kinase 5/CDK5 activator 1 (Homo sapiens, UniProt Q00535+Q15078); assay: Inhibition of recombinant full length N-terminal GST tagged human CDK5/p25 expressed in baculovirus infected sf9 cells using histone H1 as substrate at 10 uM measured after 60 mins in presence of ATP by ADP-Glo kinase assay relative to control
MV4-11 [6] = assay: Cell cycle arrest in human MV4-11 cells assessed as accumulation at G2/M phase at 10 uM measured after 24 hrs by propidium iodide staining based flow cytometry relative to control; type: functional; how it was run: as §1
CDK9/cyclin T1 = CDK9/cyclin T1 (Homo sapiens, UniProt P50750); assay: Inhibition of human recombinant full length N-terminal GST His6 fused CDK9 (M1 to F372 residues/ N-terminal His6 tagged Cyclin T1 (M1 to K726 residues) expressed in sf9 cells using RBER-IRStide as substrate incubated for 90 mins in presence of ATP by ADP-Glo kinase assay
MV4-11 [7] = assay: Cell cycle arrest in human MV4-11 cells assessed as accumulation at G1 phase at 10 uM measured after 24 hrs by propidium iodide staining based flow cytometry relative to control; type: functional; how it was run: as §1
MV4-11 [8] = assay: Cell cycle arrest in human MV4-11 cells assessed as accumulation at sub G1 phase at 10 uM measured after 24 hrs by propidium iodide staining based flow cytometry relative to control; type: functional; how it was run: as §1
CDK6/cyclin D3 = CDK6/cyclin D3 (Homo sapiens, UniProt Q00534); assay: Inhibition of human recombinant N-terminal GST-tagged CDK6 (M1-A326 residues) and His6 tagged Cyclin D3 (M1-L292 residues) expressed in sf9 cells using histone H1 (GGGPATPKKAKKL) as substrate incubated for 60 mins in presence of ATP by ADP-Glo kinase assay
MOLM-13 [9] = assay: Induction of apoptosis in human MOLM13 cells assessed as viable cells at 10 uM measured after 24 hrs by Annexin V-FITC/PI staining based flow cytometry relative to control; type: functional; conditions: MOLM-13, 24 h, read-out: Activity
Homo sapiens = organism: Homo sapiens; assay: Selectivity ratio of Ki for recombinant full length N-terminal GST tagged human CDK2/CyclinA expressed in baculovirus infected sf9 cells using histone H1 as substrate to recombinant full length N-terminal GST tagged human CDK5/p25 expressed in baculovirus infected sf9 cells using histone H1 as substrate by ADP-Glo kinase assay
MOLM-13 [10] = assay: Induction of apoptosis in human MOLM13 cells assessed as necrotic cells at 10 uM measured after 24 hrs by Annexin V-FITC/PI staining based flow cytometry relative to control; type: functional

Cyclin-dependent kinase 5/CDK5 activator 1, sequence (Q00535 whole entry): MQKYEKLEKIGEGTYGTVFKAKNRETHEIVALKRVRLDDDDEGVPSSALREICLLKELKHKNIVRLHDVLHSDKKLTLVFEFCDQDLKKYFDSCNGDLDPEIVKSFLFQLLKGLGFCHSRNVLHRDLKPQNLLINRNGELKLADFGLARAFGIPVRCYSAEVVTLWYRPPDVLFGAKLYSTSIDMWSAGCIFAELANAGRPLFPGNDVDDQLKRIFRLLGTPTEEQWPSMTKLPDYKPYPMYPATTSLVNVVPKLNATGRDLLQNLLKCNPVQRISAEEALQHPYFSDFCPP
Cyclin-dependent kinase 5/CDK5 activator 1, sequence (Q15078 99-307 partner limits assumed): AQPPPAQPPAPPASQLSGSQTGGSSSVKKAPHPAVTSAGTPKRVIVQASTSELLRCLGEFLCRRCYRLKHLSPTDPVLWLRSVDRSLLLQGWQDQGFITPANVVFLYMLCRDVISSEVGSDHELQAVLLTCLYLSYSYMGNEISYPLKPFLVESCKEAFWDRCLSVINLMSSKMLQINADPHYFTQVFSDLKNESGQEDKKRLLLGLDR
Cyclin-dependent kinase 5 (Homo sapiens), sequence (Q00535 whole entry, looked up): as the sequence (Q00535 whole entry) above
CDK6/cyclin D3, sequence (P30281 whole entry, the tested form may be a part): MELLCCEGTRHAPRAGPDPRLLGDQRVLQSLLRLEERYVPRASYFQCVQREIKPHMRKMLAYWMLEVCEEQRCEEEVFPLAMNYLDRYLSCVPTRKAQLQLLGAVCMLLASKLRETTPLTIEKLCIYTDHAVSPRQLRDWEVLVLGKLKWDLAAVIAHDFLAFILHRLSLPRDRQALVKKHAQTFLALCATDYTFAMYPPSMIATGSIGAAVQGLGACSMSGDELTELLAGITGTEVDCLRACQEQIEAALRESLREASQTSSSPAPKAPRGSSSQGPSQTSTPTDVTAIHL
CDK6/cyclin D3, sequence (Q00534 whole entry, the tested form may be a part): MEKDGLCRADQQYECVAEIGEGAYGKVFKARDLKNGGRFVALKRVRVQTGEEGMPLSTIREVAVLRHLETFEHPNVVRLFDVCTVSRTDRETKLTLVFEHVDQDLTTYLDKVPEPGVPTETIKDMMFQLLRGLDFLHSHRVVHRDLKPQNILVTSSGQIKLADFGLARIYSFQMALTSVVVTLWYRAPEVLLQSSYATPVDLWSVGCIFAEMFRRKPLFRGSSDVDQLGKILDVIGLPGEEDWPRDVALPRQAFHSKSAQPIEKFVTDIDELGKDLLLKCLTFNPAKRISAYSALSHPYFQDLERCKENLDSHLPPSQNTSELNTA
CDK9/cyclin T1, sequence (O60563 whole entry, the tested form may be a part): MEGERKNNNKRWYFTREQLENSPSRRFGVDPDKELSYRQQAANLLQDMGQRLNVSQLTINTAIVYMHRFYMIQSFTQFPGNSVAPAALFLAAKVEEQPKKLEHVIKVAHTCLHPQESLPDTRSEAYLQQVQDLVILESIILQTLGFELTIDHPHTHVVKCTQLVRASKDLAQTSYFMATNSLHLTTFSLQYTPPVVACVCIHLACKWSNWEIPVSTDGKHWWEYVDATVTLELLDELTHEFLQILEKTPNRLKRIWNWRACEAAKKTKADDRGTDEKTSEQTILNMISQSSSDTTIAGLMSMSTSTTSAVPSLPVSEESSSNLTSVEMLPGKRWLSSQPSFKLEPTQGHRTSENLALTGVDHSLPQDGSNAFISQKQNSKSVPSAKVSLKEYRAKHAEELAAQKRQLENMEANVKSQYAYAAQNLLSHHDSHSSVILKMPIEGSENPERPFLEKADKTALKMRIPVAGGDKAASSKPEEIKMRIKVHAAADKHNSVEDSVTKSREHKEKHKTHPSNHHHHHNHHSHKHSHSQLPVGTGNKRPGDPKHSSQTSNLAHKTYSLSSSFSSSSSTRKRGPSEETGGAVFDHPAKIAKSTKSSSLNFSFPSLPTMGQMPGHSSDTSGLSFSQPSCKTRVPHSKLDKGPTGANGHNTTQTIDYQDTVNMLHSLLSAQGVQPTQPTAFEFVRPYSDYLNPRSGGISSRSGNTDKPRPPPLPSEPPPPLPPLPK
CDK9/cyclin T1, sequence (P50750 whole entry, the tested form may be a part): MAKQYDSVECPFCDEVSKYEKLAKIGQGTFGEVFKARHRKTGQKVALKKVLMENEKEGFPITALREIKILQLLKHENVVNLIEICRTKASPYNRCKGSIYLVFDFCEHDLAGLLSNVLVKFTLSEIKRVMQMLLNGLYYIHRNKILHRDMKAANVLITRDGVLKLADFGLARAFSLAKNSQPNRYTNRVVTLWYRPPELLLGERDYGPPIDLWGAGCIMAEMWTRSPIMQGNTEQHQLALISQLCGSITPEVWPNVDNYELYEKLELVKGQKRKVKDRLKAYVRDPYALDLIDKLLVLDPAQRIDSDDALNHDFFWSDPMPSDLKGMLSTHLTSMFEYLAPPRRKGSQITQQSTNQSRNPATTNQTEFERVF

SMILES: NS(=O)(=O)c1cccc(Nc2ncc3c(n2)CCCC3)c1
- Activity (MV4-11 [1]): 2.67%
- Activity (MOLM-13 [2]): 10.05%
- Activity (MOLM-13 [3]): 6.16%
- inhibition [4]: Active
- inhibition [5]: 98%
- Activity (MV4-11 [6]): 3.15%
- Ki (CDK9/cyclin T1): 1 µM
- Activity (MV4-11 [7]): 88.08%
- Activity (MV4-11 [8]): 5.08%
- Ki (CDK6/cyclin D3): 3.01 µM

SMILES: Cc1cccc(Nc2ncc3c(n2)CCCC3)c1
- Activity (MOLM-13 [2]): 8.31%
- Activity (MOLM-13 [3]): 7.92%
- inhibition [4]: Active
- viability at 10 µM (MOLM-13 [9]): 61.8%
- inhibition [5]: 87%
- Ki (CDK9/cyclin T1): > 5 µM
- Ratio Ki (Homo sapiens): 4
- Activity (MOLM-13 [10]): 0.17%
- Ki (CDK6/cyclin D3): > 5 µM

Reference: ChEMBL document CHEMBL4396883, “Discovery of CDK5 Inhibitors through Structure-Guided Approach” (ACS Med Chem Lett, 2019)
